Values after ≈ are worked out from the molar mass of the structure shown.
Assays:
[1] = test system: C[C@@H](O)[C@H]1C(=O)N2C(C(=O)O)=C(S[C@@H]3CN[C@H](C(=O)N(C)C)C3)[C@H](C)[C@H]12; assay: purified protein, by the assay type; details: other: substrate hydrolysis by KPC-2, 30 °C, pH 7
[2] = test system: CC(C)(O/N=C(\C(=O)N[C@@H]1C(=O)N2C(C(=O)[O-])=C(C[n+]3ccccc3)CS[C@H]12)c1csc(N)n1)C(=O)O; assay: purified protein, by the assay type; details: other: substrate hydrolysis by KPC-2, 30 °C, pH 7
[3] = test system: C[C@@H](O)[C@H]1C(=O)N2C(C(=O)O)=C(SCCN=CN)C[C@H]12; assay: purified protein, by the assay type; details: other: substrate hydrolysis by KPC-2, 30 °C, pH 7
KPC-2 [4] = biological target: T1, KPC-2 (Klebsiella pneumoniae, UniProt Q9F663); assay: Decarbamylation/deborylation rate; assay type: biochemical; details: jump dilution, 30 °C
Method in brief: (§1)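 It was then diluted 100-fold into the same buffer and added to 200 μM nitrocefin at 1:10. Recovery of activity was followed continuously at A482, 30 °C. Vaborbactam deborylation was run the same way.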

KPC-44 [5] = biological target: T2, KPC-44 (Klebsiella pneumoniae, UniProt Q9F663, DUP260-274); assay: Decarbamylation/deborylation rate; assay type: biochemical; details: for k-2: KPC-44, jump dilution, 30 °C
Method in brief: as §1

KPC-44 [6] = biological target: T2, KPC-44; assay type: biochemical; details: for kcat / Km: substrate hydrolysis by KPC-44, 30 °C; for kcat: 50 mM sodium phosphate pH 7; for Km: pH 7; for fold lower kcat than KPC-2 / fold lower kcat/KM than KPC-2: KPC-44 vs KPC-2
[7] = test system: Escherichia coli expressing KPC-2; assay: MIC by broth dilution, E. coli expressing KPC-2; assay type: cell-based
[8] = test system: Escherichia coli Top10 vector control (no β-lactamase); assay: MIC by broth dilution, E. coli vector control; assay type: cell-based
[9] = test system: Escherichia coli expressing KPC-44; assay: MIC by broth dilution, E. coli expressing KPC-44; assay type: cell-based; details: for fold lower MIC than WT KPC-2: E. coli expressing KPC-44 vs KPC-2; for MIC: Escherichia coli
KPC-44 [10] = biological target: T2, KPC-44; assay: Inhibition of nitrocefin hydrolysis; assay type: biochemical
KPC-2 [11] = biological target: T1, KPC-2; assay: Steady-state kinetics of β-lactam hydrolysis by KPC-2; details: substrate hydrolysis by KPC-2; 30 °C, 50 mM sodium phosphate pH 7
KPC-2 [12] = biological target: T1, KPC-2; assay: Inhibition of nitrocefin hydrolysis; assay type: biochemical

KPC-2 (Klebsiella pneumoniae)
Km [1]: 19 ± 2.9 µM
kcat [1]: 3.3 ± 0.18 s⁻¹
kcat/Km [1]: 170000 ± 28000 M⁻¹ s⁻¹
kcat [2]: > 0.8 s⁻¹
kcat/Km [2]: 1100 ± 66 M⁻¹ s⁻¹
Km [3]: 130 ± 33 µM
kcat [3]: 50 ± 4.5 s⁻¹
kcat/Km [3]: 380000 ± 100000 M⁻¹ s⁻¹

NC(=O)[C@@H]1CC[C@@H]2CN1C(=O)N2OS(=O)(=O)O [Avibactam]
k-2 (KPC-2 [4]): (9.6 ± 0.020) × 10^−5 s^−1
k-2 (KPC-44 [5]): (7.1 ± 0.32) × 10^−5 s^−1

CC1(C)S[C@@H]2[C@H](NC(=O)[C@H](N)c3ccccc3)C(=O)N2[C@H]1C(=O)O [Ampicillin]
kcat (KPC-44 [6]): 126 ± 5 s⁻¹
Km (KPC-44 [6]): 232 ± 22 µM
MIC [7]: 128 µg/mL (≈ 366 µM)
MIC [8]: 4 µg/mL (≈ 11.4 µM)
fold lower MIC than WT KPC-2 [9]: 2 fold
MIC [9]: 64 µg/mL (≈ 183 µM)

C[C@@H](O)[C@H]1C(=O)N2C(C(=O)O)=C(SCCN=CN)C[C@H]12 [Imipenem]
fold lower kcat than KPC-2 (KPC-44 [6]): 8 fold
fold lower kcat/KM than KPC-2 (KPC-44 [6]): 4 fold
kcat (KPC-44 [6]): 6.4 ± 0.33 s⁻¹
Km (KPC-44 [6]): 57 ± 7.1 µM
MIC [7]: 1.5 µg/mL (≈ 5.01 µM)
MIC [8]: 0.25 µg/mL (≈ 0.835 µM)
fold lower MIC than WT KPC-2 [9]: 2 fold
fold higher MIC than negative control ([9]; E. coli expressing KPC-44 vs no β-lactamase control): 3 fold
MIC [9]: 0.75 µg/mL (≈ 2.51 µM)

O=C(O)[C@H]1/C(=C/CO)O[C@@H]2CC(=O)N21 [Clavulanate]
IC50 (KPC-44 [10]): 4800 ± 170 nM

O=C(Cc1cccs1)N[C@@H]1C(=O)N2C(C(=O)O)=C(/C=C/c3ccc([N+](=O)[O-])cc3[N+](=O)[O-])CS[C@H]12 [Nitrocefin]
kcat (KPC-2 [11]): 130 ± 2.2 s⁻¹
kcat (KPC-44 [6]): 20 ± 0.67 s⁻¹
Km (KPC-44 [6]): 16 ± 1.4 µM

O=C(O)C[C@@H]1CC[C@H](NC(=O)Cc2cccs2)B(O)O1 [Vaborbactam]
k-2 (KPC-2 [4]): (1.2 ± 0.014) × 10^−5 s^−1
IC50 (KPC-2 [12]): 130 ± 5.4 nM
k-2 (KPC-44 [5]): (2.9 ± 0.047) × 10^−5 s^−1
fold higher k-2 than KPC-2 (KPC-44 [5]; KPC-44 vs KPC-2): 3 fold
IC50 (KPC-44 [10]): 220 ± 0.92 nM
fold difference in IC50 (less potent versus KPC-44 compared to KPC-2) (KPC-44 [10]; KPC-44 vs KPC-2): less than 2 fold

CC(C)(O/N=C(\C(=O)N[C@@H]1C(=O)N2C(C(=O)[O-])=C(C[n+]3ccccc3)CS[C@H]12)c1csc(N)n1)C(=O)O [Ceftazidime]
MIC [7]: 2 µg/mL (≈ 3.66 µM)
MIC [8]: 0.5 µg/mL (≈ 0.915 µM)
MIC [9]: 8 µg/mL (≈ 14.6 µM)

C[C@@H](O)[C@H]1C(=O)N2C(C(=O)O)=C(S[C@@H]3CN[C@H](C(=O)N(C)C)C3)[C@H](C)[C@H]12 [Meropenem]
fold lower kcat than KPC-2 (KPC-44 [6]): 7 fold
fold lower kcat/KM than KPC-2 (KPC-44 [6]): 3 fold
kcat (KPC-44 [6]): 0.46 ± 0.022 s⁻¹
Km (KPC-44 [6]): 7.3 ± 1.4 µM
MIC [7]: 0.375 µg/mL (≈ 0.978 µM)
MIC [8]: 0.25 µg/mL (≈ 0.652 µM)
MIC [9]: 0.25 µg/mL (≈ 0.652 µM)
